Screening data (PubChem)
Only some compounds are listed: those with a hit (about 11% of all), similar ones and a draw of the others.
S1P3 agonist – human S1P3 receptor agonists, primary screen, cell-based, primary and confirmation, NFAT-BLA reporter; AID 373, 2006; hit rate 0.1% among 60,000; activation, % at 4.5 µM; S1P3 NFAT-BLA reporter cells, agonism, FRET ratio; relative to 1 µM S1P, basal subtracted;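 active means activation above the screen-wide mean plus 3 SD, cut at about 4.5% in these data, passing the limit was not always enough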
Target sequence (Q99500 whole entry, looked up): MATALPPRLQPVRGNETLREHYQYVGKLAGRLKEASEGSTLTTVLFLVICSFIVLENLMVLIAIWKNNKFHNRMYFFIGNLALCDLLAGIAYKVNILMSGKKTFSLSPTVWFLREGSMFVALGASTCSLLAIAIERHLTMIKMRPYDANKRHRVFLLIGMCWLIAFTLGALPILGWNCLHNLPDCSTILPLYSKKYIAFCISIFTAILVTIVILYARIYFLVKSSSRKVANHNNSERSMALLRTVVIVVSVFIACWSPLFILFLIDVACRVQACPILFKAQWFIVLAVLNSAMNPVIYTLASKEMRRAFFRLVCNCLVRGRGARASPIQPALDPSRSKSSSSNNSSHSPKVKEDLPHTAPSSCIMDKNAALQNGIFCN
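Assay system: stable CHO line with human S1P3, Gα16, NFAT-BLA reporter; Detection: FRET β-lactamase substrate fluorescence, excitation 405 nm, 460/535 nm emission ratio, background-subtracted; Read-out: percent activation versus median 1 µM S1P response, basal-subtracted, per plate; Incubation: cells plated overnight, compound 4 h 37 °C, substrate 2 h RT.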
S1P1 ag pot – S1P1 agonists and agonism potentiators, primary screen, cell-based, primary and confirmation screens, CRE-bla reporter; hit rate 0.57% among 56,000; Sphingosine 1-phosphate receptor 1 (Homo sapiens), P21453; activation, % at 9.5 µM; S1P1 CRE-bla cells, forskolin, beta-lactamase FRET, potentiator mode; S1P1 agonist co-added at EC20, 2 nM; 100% = saturating reference agonist, 0% = basal;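 active means activation above a cutoff set at the mean activation of all tested compounds plus 3 SD, cut at about 54% in these data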;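 further: forskolin at 4 µM as EC80 and the EC20 agonist is SEW2871; 100% = SEW2871 at its EC100 plus forskolin at EC80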
M1 antag – antagonists of rat M1 muscarinic receptor. Muscarinic acetylcholine receptor M1 (Rattus norvegicus), P08482. CHO-M1 cells, Fluo-4 calcium, ACh EC80 antagonist mode; active compounds read low. B-score at 10 µM. hit rate 3.4% among 64,000. AID 628, 2007;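 active means calcium fluorescence response, raw or row-and-column corrected B-score, differing from the plate sample mean either way at a set confidence level, mostly lower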
M1 agonist – M1 muscarinic receptor agonists, primary screen, CHO-M1 cells, Fluo-4 calcium, agonist mode; Fluo-4 calcium fluorescence; active compounds read high; B-score at 10 µM; hit rate 3% among 64,000; AID 626, 2007;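 active means fluorescence rise, raw or as B-score row- and column-corrected plate score, outside the 99.7% band of its plate's samples, either direction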
D1 mod – D1 CRE-luciferase signal change, two-sided – cell-based, HEK293 D1, dopamine EC30, D1 allosteric modulator project, primary screen; B-score at 10 µM; AID 641, 2007; D(1A) dopamine receptor (Homo sapiens), P21728; hit rate 5.9% among 58,000; dopamine EC30 potentiation; actives deviate in either direction;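 active means luminescence count or its row- and column-corrected plate score outside the 99.7% band of the plate's sample wells, on either side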
D1 mod confirm – D1 receptor positive allosteric modulators, retest, confirmation, cell-based, HEK293 D1, CRE-luciferase, duplicate; shares compounds with D1 mod; dopamine EC30 potentiation; active compounds read high; luminescence at 10 µM; hit rate 88% among 2,200; AID 642, 2007;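 active means luminescence in either of two replicates above the same-plate mean plus 3 SD of the low-dose dopamine control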
D1 no dopamine – D1 receptor agonism without dopamine, confirmation, mechanism study for D1 allosteric modulator project, cell-based, HEK293 D1, CRE-luciferase, secondary assay 1; AID 646, 2007; luminescence, no dopamine; active compounds read high; shares compounds with D1 mod; luminescence at 10 µM; hit rate 0.8% among 1,900; in the data active means luminescence above about 3900
Isoprot counter – isoproterenol response counter-screen activity for D1 modulators. AID 647. calls only at 10 µM. shares compounds with D1 mod. HEK293 D1 CRE-luciferase, isoproterenol EC30 counter-screen. hit rate 63% among 2,200;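 active means luminescence in either replicate above plate mean of wells with a partly effective reference agonist dose plus 3 SD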;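 further: isoproterenol raises cAMP through native beta-adrenoceptor Gs so signal bypasses D1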
The depositor's hits bear a star; i = inactive; nt = no result given; + = active, no number.

SMILES	S1P3 agonist	S1P1 ag pot	M1 antag	M1 agonist	D1 mod	D1 mod confirm	D1 no dopamine	Isoprot counter
c1coc(-c2nc3ccccc3nc2-c2ccco2)c1	nt	nt	0.13	0.27	6.7*	14092*	nt	+
CNc1nc(NC)nc(-n2c(C(F)(F)F)nc3ccccc32)n1	-1	nt	0.1	1.3	8*	18112*	1496	+
O=c1c(/C=N/O)c(Nc2ccccc2)nc2ccccn12	-1	-28	-0.19	-0.12	4.2*	9580*	1768	+
N#Cc1nc(-c2ccco2)oc1NCc1ccc(F)cc1	0	-5	-0.34	-0.0044	6.6*	12560*	1876	+
O=C(CCCSc1nc2ccccc2[nH]1)N1CCN(c2ccccc2)CC1	-1	-17	0.019	-0.57	-0.36	nt	nt	nt
COc1cc2c(cc1OC)C(C(=O)Nc1ccc3c(c1)OCCO3)C1c3ccccc3CCN1C2=O (stereo not given)	0	-27	0.19	0.026	4.1*	6868*	1804	i
CCn1cc(C(=O)NCCCN2CCC(C)CC2)c2cc(OC)c(OC)cc2c1=O	0	-9	0.2	0.11	0.14	nt	nt	nt
Cc1cccc(-c2nnc3n2N=C(c2ccccc2Br)CS3)c1	-1	33	-0.6	0.0024	8.1*	17404*	1544	+
CCOC(=O)CCSc1nc(C)c2ccccc2n1	0	-16	-1.5	-0.012	1.9*	6200*	1668	i
O=C(CN1CCN(C(=O)c2ccccc2F)CC1)Nc1ccc(Br)cc1	-1	-23	-0.3	-1.1	0.023	nt	nt	nt
CC(C)(C)NC(=O)Nc1ccc2nccnc2c1	1	-14	0.58	-0.15	0.63	nt	nt	nt
CCc1ccc2nc(SCC(=O)N(CC)CC)c(C#N)cc2c1	0	-22	1.1	-0.84	3.1*	8128*	1728	+
CCOc1cc(-c2c(C)c(CC)nc(N)c2C#N)ccc1O	-1	-13	0.61	-0.054	1.9*	10600*	1960	+
CCOc1ccc(-c2nc(S(=O)(=O)c3ccccc3)c(NCc3cccnc3)o2)cc1	-1	-10	-0.58	-0.18	5.7*	8380*	1552	+
c1ccc2c(c1)OCC(c1nnc3sc(-c4cnccn4)nn13)O2 (stereo not given)	0	nt	nt	nt	0.59	nt	nt	nt
Brc1cc2c(cc1Cn1c(-c3cncs3)nc3ccccc31)OCO2	-1	-19	0.61	0.36	20*	14624*	1768	+
CCCc1[nH]nc2c1C1(C(=O)N(C(C)C)c3ccccc31)C(C#N)=C(N)O2 (stereo not given)	0	-6	-0.22	0.67	2	nt	nt	nt
CC(=O)OCCNc1cc(N2CCN(C)CC2)c2noc3c2c1C(=O)c1ccccc1-3	-1	-29	0.0093	-0.53	0.031	nt	nt	nt
Cc1ccc(-n2cnnn2)c2cccnc12	0	6	0.0087	-0.54	2.6*	8320*	1580	i
COc1ccc2nc(SCC(=O)NC(C)C)[nH]c2c1	0	2	-0.68	-0.91	-0.055	nt	nt	nt
COc1nc(N2CCCCCC2)nc(N2CCCCCC2)n1	-2	3	0.45	-0.2	0.018	nt	nt	nt
CC(=O)c1cccc(OCC(=O)c2cc(C)n(-c3cc(C)on3)c2C)c1	0	38	-0.39	0.9	-2	nt	nt	nt
CCCCCn1c(=O)[nH]c2cc(C(=O)NCCCN3CCCCC3)ccc2c1=O	nt	nt	-0.61	-0.85	-1	nt	nt	nt
Clc1ccc(-c2nnc3sc(-c4ccc(Br)o4)nn23)c(Cl)c1	0	-16	-0.5	-0.38	-0.42	nt	nt	nt
Cc1occc1-c1nnc(SCC(=O)N2CCN(c3ccccc3F)CC2)n1C	0	16	-0.35	0.73	-0.49	nt	nt	nt
SMILES	S1P3 agonist	S1P1 ag pot	M1 antag	M1 agonist	D1 mod	D1 mod confirm	D1 no dopamine	Isoprot counter
O=C(NC1CCCCC1)N(Cc1ccc(F)cc1)Cc1nc2ccccc2c(=O)[nH]1	0	-2	-0.11	-0.28	-0.21	nt	nt	nt
O=C(CCN1CCN(CCO)CC1)Nc1ccc(OCc2ccccc2)cc1	0	-2	-0.22	-0.25	0.33	nt	nt	nt
O=c1cc(O)nc(SCc2ccccc2)[nH]1	0	nt	0.18	-0.84	0.35	nt	nt	nt
COc1ccc2[nH]c(=O)c(CN(Cc3ccc(C)cc3)Cc3nnnn3CC3CCCO3)cc2c1 (stereo not given)	0	-18	-1.9	0.66	3.3	nt	nt	nt
Cc1nnc(NCc2ccco2)c2ccccc12	-1	0	0.049	1.2	0.53	nt	nt	nt
COc1cc(S(=O)(=O)N2CCOCC2)ccc1NC(=O)COC(=O)c1ccccn1	nt	nt	0.97	0.36	-0.67	nt	nt	nt
CSc1nc2c(c(=O)[nH]c(=O)n2C)n1C/C=C(\C)Cl	-1	-32	0.29	1.1	15*	24712*	1588	+
CCOc1ccc(-c2noc(-c3ccncc3)n2)cc1OCC	17*	109*	-0.56	-1.3	11*	nt	1596	+
Fc1ccc(-c2nn3c(C4COc5ccccc5O4)nnc3s2)cc1 (stereo not given)	-1	1	0.29	0.81	3.8*	14388*	1980	+
O=c1c2ccccc2nc(-c2ccco2)n1Cc1ccccc1	nt	nt	0.36	-0.2	7.8*	19492*	1608	+
COC(=O)C(C)Sc1nc2c(c(=O)[nH]c(=O)n2C)n1CCC(C)C (stereo not given)	-1	4	0.3	-0.17	9.9*	21460*	1708	+
O=C(c1cccc(F)c1)N1CCN(Cc2ccco2)CC1	-1	-9	-0.45	-1.1	3.9*	8236	1664	i
Cn1c(SCC(=O)Nc2ccccc2F)nnc1-c1ccc(S(=O)(=O)N2CCOCC2)cc1	-1	-14	-0.51	0.28	0.38	nt	nt	nt
C=CCn1c(C(C)NC(=O)COC)nc2ccccc21 (stereo not given)	0	-9	0.48	-0.13	5.4*	5084	1624	i
COC(=O)c1ccccc1NC(=O)c1ccco1	-1	-22	0.92	0.78	4.4*	11880*	1664	+
c1ccc(Cn2nnc3c(N4CCCCCC4)ncnc32)cc1	0	-29	-0.2	0.094	6.4*	7556*	1448	+
COCCN1CC(O)=C(c2nc3ccccc3c(=O)[nH]2)C1=N	0	-24	0	-0.91	6.8*	5256	1884	i
